Measured values published in ChEMBL document CHEMBL5058577, “EUbOPEN Chemogenomics Library 2 (Multiplex)” (2022).

Test system: Fibroblast
Assay: Multiplex assay against human fibroblast
Assay type: toxicity, cell-based
Method in brief: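 At seeding, live cells were stained with Hoechst33342, BioTracker Green Microtubule Cytoskeleton Dye, MitoTracker Red and Annexin V Alexa Fluor 680. After compound addition they were imaged on a CQ1 microscope at 37°C and 5% CO2, and CellPathfinder machine-learning gating sorted them into Hoechst high-intensity objects or normal cells, with normal cells further split into healthy, pyknosed or fragmented nuclei and pyknosed cells into mitotic or apoptotic. Tubulin, mitochondrial-mass and membrane-permeability phenotypes are given as per cents of cells with healthy nuclei.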

[1] = 12 h, 1 µM, compound concentration 1 uM, replicate 1
[2] = 12 h, 1 µM, compound concentration 1 uM, replicate 2
[3] = 12 h, 10 µM, compound concentration 10 uM, replicate 1
[4] = 12 h, 10 µM, compound concentration 10 uM, replicate 2
[5] = 24 h, 1 µM, compound concentration 1 uM, replicate 1
[6] = 24 h, 1 µM, compound concentration 1 uM, replicate 2
[7] = 24 h, 10 µM, compound concentration 10 uM, replicate 1
[8] = 24 h, 10 µM, compound concentration 10 uM, replicate 2
[9] = 48 h, 1 µM, compound concentration 1 uM, replicate 1
[10] = 48 h, 1 µM, compound concentration 1 uM, replicate 2
[11] = 48 h, 10 µM, compound concentration 10 uM, replicate 1
[12] = 48 h, 10 µM, compound concentration 10 uM, replicate 2

Cc1cc(O)c(-c2ccc([C@@H](C)CN(C)C)cc2)c2c1[nH]c(=O)c1sccc12
Population Apoptotic (%) [1]: 59% | Population Fragmented Nuclei (%) [1]: 12% | Population Healthy Nuclei (%) [1]: 67% | Population Hoechst High Intensity Objects (%) [1]: 7% | Population Membrane Permeable-Phenotype (%) [1]: 1% | Population Mitochondria Different-Phenotype (%) [1]: 17% | Population Mitotic Cells (%) [1]: 40% | Population Normal (%) [1]: 92% | Population Pyknosed Nuclei (%) [1]: 20% | Population Tubulin-Different-Phenotype (%) [1]: 44% | Total Cell Count [1]: 145 | Population Apoptotic (%) [2]: 50% | Population Fragmented Nuclei (%) [2]: 22% | Population Healthy Nuclei (%) [2]: 56% | Population Hoechst High Intensity Objects (%) [2]: 2% | Population Membrane Permeable-Phenotype (%) [2]: 4% | Population Mitochondria Different-Phenotype (%) [2]: 12% | Population Mitotic Cells (%) [2]: 50% | Population Normal (%) [2]: 97% | Population Pyknosed Nuclei (%) [2]: 21% | Population Tubulin-Different-Phenotype (%) [2]: 52% | Total Cell Count [2]: 115 | Population Apoptotic (%) [3]: 69% | Population Fragmented Nuclei (%) [3]: 19% | Population Healthy Nuclei (%) [3]: 63% | Population Hoechst High Intensity Objects (%) [3]: 6% | Population Membrane Permeable-Phenotype (%) [3]: 0% | Population Mitochondria Different-Phenotype (%) [3]: 40% | Population Mitotic Cells (%) [3]: 30% | Population Normal (%) [3]: 93% | Population Pyknosed Nuclei (%) [3]: 16% | Population Tubulin-Different-Phenotype (%) [3]: 90% | Total Cell Count [3]: 146 | Population Apoptotic (%) [4]: 70% | Population Fragmented Nuclei (%) [4]: 28% | Population Healthy Nuclei (%) [4]: 55% | Population Hoechst High Intensity Objects (%) [4]: 5% | Population Membrane Permeable-Phenotype (%) [4]: 2% | Population Mitochondria Different-Phenotype (%) [4]: 19% | Population Normal (%) [4]: 94% | Population Pyknosed Nuclei (%) [4]: 15% | Population Tubulin-Different-Phenotype (%) [4]: 80% | Total Cell Count [4]: 137 | Population Apoptotic (%) [5]: 45% | Population Fragmented Nuclei (%) [5]: 11% | Population Healthy Nuclei (%) [5]: 66% | Population Hoechst High Intensity Objects (%) [5]: 7% | Population Membrane Permeable-Phenotype (%) [5]: 0% | Population Mitochondria Different-Phenotype (%) [5]: 27% | Population Mitotic Cells (%) [5]: 54% | Population Normal (%) [5]: 92% | Population Pyknosed Nuclei (%) [5]: 21% | Population Tubulin-Different-Phenotype (%) [5]: 73% | Total Cell Count [5]: 119 | Population Apoptotic (%) [6]: 52% | Population Fragmented Nuclei (%) [6]: 28% | Population Healthy Nuclei (%) [6]: 54% | Population Hoechst High Intensity Objects (%) [6]: 9% | Population Membrane Permeable-Phenotype (%) [6]: 1% | Population Mitochondria Different-Phenotype (%) [6]: 10% | Population Mitotic Cells (%) [6]: 47% | Population Normal (%) [6]: 90% | Population Pyknosed Nuclei (%) [6]: 16% | Population Tubulin-Different-Phenotype (%) [6]: 56% | Total Cell Count [6]: 111 | Population Apoptotic (%) [7]: 66% | Population Fragmented Nuclei (%) [7]: 11% | Population Healthy Nuclei (%) [7]: 65% | Population Hoechst High Intensity Objects (%) [7]: 3% | Population Membrane Permeable-Phenotype (%) [7]: 0% | Population Mitochondria Different-Phenotype (%) [7]: 42% | Population Mitotic Cells (%) [7]: 33% | Population Normal (%) [7]: 96% | Population Pyknosed Nuclei (%) [7]: 22% | Population Tubulin-Different-Phenotype (%) [7]: 87% | Total Cell Count [7]: 122 | Population Apoptotic (%) [8]: 57% | Population Fragmented Nuclei (%) [8]: 30% | Population Healthy Nuclei (%) [8]: 51% | Population Hoechst High Intensity Objects (%) [8]: 8% | Population Membrane Permeable-Phenotype (%) [8]: 3% | Population Mitochondria Different-Phenotype (%) [8]: 34% | Population Mitotic Cells (%) [8]: 42% | Population Normal (%) [8]: 91% | Population Pyknosed Nuclei (%) [8]: 18% | Population Tubulin-Different-Phenotype (%) [8]: 81% | Total Cell Count [8]: 124 | Population Apoptotic (%) [9]: 70% | Population Fragmented Nuclei (%) [9]: 19% | Population Healthy Nuclei (%) [9]: 55% | Population Hoechst High Intensity Objects (%) [9]: 7% | Population Membrane Permeable-Phenotype (%) [9]: 1% | Population Mitochondria Different-Phenotype (%) [9]: 26% | Population Mitotic Cells (%) [9]: 29% | Population Normal (%) [9]: 92% | Population Pyknosed Nuclei (%) [9]: 24% | Population Tubulin-Different-Phenotype (%) [9]: 70% | Total Cell Count [9]: 118 | Population Apoptotic (%) [10]: 57% | Population Fragmented Nuclei (%) [10]: 31% | Population Healthy Nuclei (%) [10]: 48% | Population Hoechst High Intensity Objects (%) [10]: 9% | Population Membrane Permeable-Phenotype (%) [10]: 2% | Population Mitochondria Different-Phenotype (%) [10]: 20% | Population Mitotic Cells (%) [10]: 42% | Population Normal (%) [10]: 90% | Population Pyknosed Nuclei (%) [10]: 20% | Population Tubulin-Different-Phenotype (%) [10]: 62% | Total Cell Count [10]: 103 | Population Apoptotic (%) [11]: 70% | Population Fragmented Nuclei (%) [11]: 17% | Population Healthy Nuclei (%) [11]: 53% | Population Hoechst High Intensity Objects (%) [11]: 10% | Population Membrane Permeable-Phenotype (%) [11]: 0% | Population Mitochondria Different-Phenotype (%) [11]: 53% | Population Mitotic Cells (%) [11]: 29% | Population Normal (%) [11]: 89% | Population Pyknosed Nuclei (%) [11]: 29% | Population Tubulin-Different-Phenotype (%) [11]: 89% | Total Cell Count [11]: 117 | Population Apoptotic (%) [12]: 71% | Population Fragmented Nuclei (%) [12]: 39% | Population Healthy Nuclei (%) [12]: 43% | Population Hoechst High Intensity Objects (%) [12]: 7% | Population Mitochondria Different-Phenotype (%) [12]: 30% | Population Mitotic Cells (%) [12]: 28% | Population Normal (%) [12]: 92% | Population Pyknosed Nuclei (%) [12]: 16% | Population Tubulin-Different-Phenotype (%) [12]: 85% | Total Cell Count [12]: 136
